Results taken from ChEMBL document CHEMBL1125763, “Structure-activity studies of antitumor agents based on pyrrolo[1,2-a]benzimidazoles: new reductive alkylating DNA cleaving agents” (J Med Chem, 1991).
Blank lines part the entries; values can stand above or below the compound they belong to.

Columns and labels:
WiDr = experiment: In vitro inhibition of WiDr colon cancer cell line; type: functional, cell-based; conditions: Homo sapiens
In short: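 Cells plated at 50 000 per well in 96-well trays. Drugs dissolved in DMSO as stock, then diluted in buffer and added to wells. IC50 was calculated from concentration–survival curves over a concentration range giving 0–100% survival.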

RPMI-8226 [1] = experiment: In vitro inhibition of […] myeloma cancer cell line; type: functional, cell-based; conditions: Homo sapiens
In short: (§1)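 Cell growth inhibition: cells plated at 50 000/well; drugs dissolved in DMSO as stock and diluted in buffer before addition. IC50 taken from concentration-survival curves over a range of concentrations giving 0-100% survival.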

A2780 [2] = experiment: In vitro inhibition of 2780/DOX ovarian cancer cell line; type: functional, cell-based; conditions: Homo sapiens; in short: as §1
SW480 = experiment: In vitro inhibition of SW480 colon cancer cell line; type: functional, cell-based; conditions: Homo sapiens; in short: as §1
RPMI-8226 [3] = experiment: Dose-Response relationship for DNA single-strand cleavage with the compound in human 8226 multiple myeloma cells at a concentration of 10 ug/mL x1 hr; type: functional
A2780 [4] = experiment: In vitro inhibition of 2780/S ovarian cancer cell line; type: functional, cell-based; conditions: Homo sapiens; in short: as §1
2008/S [5] = experiment: In vitro inhibition of 2008/S ovarian cancer cell line; type: functional, cell-based; conditions: Homo sapiens; in short: as §1
RPMI-8226 [6] = experiment: Dose-Response relationship for DNA single-strand cleavage with the compound in human 8226 multiple myeloma cells at a concentration of 1.0 ug/mL x1 hr; type: functional
2008/R [7] = experiment: In vitro inhibition of 2008/R ovarian cancer cell line; type: functional, cell-based; conditions: Homo sapiens; in short: as §1
Ovarian carcinoma cell = experiment: Inhibitory activity against ovarian cancer cell line; NA= Not achievable; type: functional, cell-based, Homo sapiens
In short: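 Fresh human tumor chemosensitivity assay: ovarian cancers removed surgically from patients, minced, and plated on soft agar as a single-cell suspension.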

RPMI-8226 [8] = experiment: Dose-Response relationship for DNA single-strand cleavage with the compound in human 8226 multiple myeloma cells at a concentration of 0.1 ug/mL x1 hr.; type: functional
2008/S [9] = experiment: In vitro inhibition of 2008/S ovarian cancer cell line; NA= Not achievable; type: functional, cell-based, Homo sapiens; in short: as §1
2008/R [10] = experiment: In vitro inhibition of 2008/R ovarian cancer cell line; NA= Not achievable; type: functional, cell-based, Homo sapiens; in short: as §1

SMILES: CC1=C(N(C)C)C(=O)c2nc3n(c2C1=O)CCC3OC(N)=O (configuration not stated)
IC50 (WiDr): 13000 nM

SMILES: CC(=O)OC1CCn2c1nc1c2C(=O)C(C)=C(N2CC2)C1=O (configuration not stated)
IC50 (RPMI-8226 [1]): 100 nM
IC50 (A2780 [2]): 16 nM
IC50 (SW480): 9 nM
Cleavage (RPMI-8226 [3]): 469
IC50 (A2780 [4]): 0.6 nM
IC50 (WiDr): 10 nM
IC50 (2008/S [5]): 7 nM
Cleavage (RPMI-8226 [6]): 321
IC50 (2008/R [7]): 7 nM
IC50 (Ovarian carcinoma cell): Not Active
Cleavage (RPMI-8226 [8]): 59

SMILES: CC1=C(N2CC2)C(=O)c2nc3n(c2C1=O)CCC3
IC50 (WiDr): 15 nM

SMILES: CC(=O)NC1=C(C)C(=O)c2c(nc3n2CCC3)C1=N
IC50 (WiDr): 10000 nM

SMILES: CO[C@@]12[C@H](COC(N)=O)C3=C(C(=O)C(C)=C(N)C3=O)N1C[C@@H]1N[C@@H]12 [MITOMYCIN]
IC50 (RPMI-8226 [1]): 200 nM
IC50 (A2780 [2]): 200 nM
IC50 (SW480): 7 nM
IC50 (2008/S [9]): Not Active
IC50 (A2780 [4]): 100 nM
IC50 (WiDr): 10 nM
IC50 (2008/R [10]): Not Active

SMILES: CC1=C(N2CC2)C(=O)c2nc3n(c2C1=O)CCC3OC(N)=O (configuration not stated)
IC50 (RPMI-8226 [1]): 140 nM
IC50 (A2780 [2]): 200 nM
IC50 (SW480): 19 nM
IC50 (2008/S [9]): Not Active
IC50 (A2780 [4]): 100 nM
IC50 (WiDr): 100 nM
IC50 (2008/R [10]): Not Active

The remaining compounds from weak to strong by IC50 (WiDr), led by results:

IC50 (WiDr): 16000 nM
SMILES: CC(=O)NC1=C(C)C(=O)c2c(nc3n2CCC3OC(N)=O)C1=O (configuration not stated)

IC50 (WiDr): 13000 nM
SMILES: CC1=C(N(C)C)C(=O)c2nc3n(c2C1=O)CCC3

IC50 (WiDr): 10000 nM
SMILES: CC(=O)OC1CCn2c1nc1c2C(=O)C(C)=C(N(C)C)C1=O (configuration not stated)

IC50 (WiDr): 10000 nM
SMILES: CC1=CC(=O)c2nc3n(c2C1=O)CCC3OC(N)=O (configuration not stated)

IC50 (WiDr): 6000 nM
SMILES: CC(=O)NC1=C(C)C(=O)c2c(nc3n2CCC3OC(C)=O)C1=O (configuration not stated)

IC50 (WiDr): 500 nM
SMILES: CC(=O)NC1=C(C)C(=O)c2c(nc3n2CCC3)C1=O

IC50 (WiDr): 300 nM
SMILES: CC(=O)OC1CCn2c1nc1c2C(=O)C(C)=CC1=O (configuration not stated)

IC50 (WiDr): 280 nM
SMILES: CC(=O)OC1CCn2c1nc1c2C(=O)C(C)=C(NC(=O)CCl)C1=N (configuration not stated)

IC50 (WiDr): 150 nM
SMILES: CC(=O)NC1=C(C)C(=O)c2c(nc3n2CCC3OC(C)=O)C1=N (configuration not stated)
